In the library only some 5.8% were active in any assay of this set; here they are far more common.
T cruzi growth-1 – T. cruzi intracellular proliferation inhibitors, primary screen, cell-based, beta-gal Tulahuen parasites, NIH3T3 host, luminescence. T. cruzi beta-gal in NIH3T3, GalScreen luminescence, 90 h. inhibition, % at 8.34 µM. actives 5.9% (n = 77,000);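 active = mean inhibition above about 93%, with at least 55% of replicates each passing it, limit read from the data, passing the limit was not always enough; inconclusive = only one of those two conditions holds; inactive = neither condition holds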
GASC1 inh – inhibitors of GASC-1 (KDM4C) histone demethylase, primary screen, biochemical, single concentration HTS; actives 0.15% (n = 96,000); inhibition, % at 12.5 µM; GST-KDM4C 2-372, H3K9me3 peptide, LANCE TR-FRET; Lysine-specific demethylase 4C (Homo sapiens), Q9H3R0;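 active = mean replicate inhibition above about 25%, with at least 55% of replicates also reaching it, limit read from the data, passing the limit was not always enough; inconclusive = only one of those two conditions met; inactive = neither condition met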
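Compound: one test concentration per compound; Material: GST-GASC-1 enzyme fragment 2-372; Amount: GASC-1 enzyme at 10 nM final in reaction; Also added: H3K9me3 peptide substrate, Fe(II), 2-oxoglutarate; Technique: LANCE TR-FRET; Times: 30 min demethylation and 1 h detection at room temperature.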
IDH1 mut inh – inhibitors of IDH1 R132H reductase, primary screen, biochemical, plate reader, single point. Isocitrate dehydrogenase [NADP] cytoplasmic (Homo sapiens), O75874. diaphorase/resazurin fluorescence, 60 min. inhibition, % at 10 µM. actives 0.18% (n = 70,000); in the data active = inhibition above about 34%; inconclusive = no clear call, values can overlap the other calls; inactive = below about 11%;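 also: 0% = DMSO and 100% = no enzyme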
Target sequence (O75874 whole entry R132H): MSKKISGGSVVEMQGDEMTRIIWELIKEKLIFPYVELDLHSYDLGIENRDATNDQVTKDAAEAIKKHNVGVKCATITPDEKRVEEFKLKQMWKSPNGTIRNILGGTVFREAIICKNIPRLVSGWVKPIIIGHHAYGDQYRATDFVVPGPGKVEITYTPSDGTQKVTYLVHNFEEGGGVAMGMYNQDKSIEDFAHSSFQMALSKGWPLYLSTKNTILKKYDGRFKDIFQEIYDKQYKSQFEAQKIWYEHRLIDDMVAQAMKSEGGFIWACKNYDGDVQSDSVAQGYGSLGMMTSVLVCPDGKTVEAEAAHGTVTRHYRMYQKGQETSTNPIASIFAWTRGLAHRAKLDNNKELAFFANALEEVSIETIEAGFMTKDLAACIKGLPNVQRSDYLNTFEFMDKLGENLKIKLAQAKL
Pf Dd2 growth – P. falciparum Dd2 growth inhibitors, primary screen, SYBR Green fluorescence, single dose replicates; 72 h; hits give low values; activity change, % at 10 µM; actives 2.3% (n = 94,000); AID 1159554, 2015; in the data active = activity change below about -80%; inconclusive = no clear call, values can overlap the other calls
T cruzi growth-2 – T. cruzi intracellular proliferation inhibitors, confirmation, cell-based, NIH3T3 host, beta-gal parasite, luminescence, cherry-pick; T. cruzi beta-gal in NIH3T3, GalScreen luminescence, 90 h; inhibition, % at 8.35 µM; actives 72% (n = 5,600); shares compounds with T cruzi growth-1;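 active = mean replicate inhibition above about 95% and at least 55% of replicates individually reaching it, limit read from the data; inconclusive = only one of the two criteria is met; inactive = neither criterion is met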
T cruzi growth-3 – inhibitors of intracellular T. cruzi replication, confirmation, NIH3T3 host cells, beta-gal parasites, cherry-pick, set 2; shares compounds with T cruzi growth-1; T. cruzi beta-gal in NIH3T3, GalScreen luminescence, 90 h; inhibition, % at 2.09 µM; actives 21% (n = 5,600); AID 651740, 2012;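 active = mean inhibition above about 95%, with at least 55% of replicates also reaching it, limit read from the data; inconclusive = meets just one of the two conditions; inactive = meets neither condition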;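 also: plate controls were neutral control median for no effect and positive control median for full effect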
3T3 cytotox – cytotoxicity in mouse NIH/3T3 fibroblasts, confirmation, cytotoxicity control for T. cruzi proliferation inhibitor project, cell-based, cherry-pick, single point; shares compounds with T cruzi growth-1; NIH/3T3 viability, CellTiter-Glo ATP luminescence, 90 h; actives 14% (n = 5,600); AID 651742, 2012; cytotoxicity (signal decrease), % at 8.35 µM;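 active = mean signal decrease across replicates above about 35% based on untreated-well scatter, with enough replicates individually passing, limit read from the data; inconclusive = no rule stated though some were filed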;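 also: 0% = median of neutral control wells and 100% = median of positive control wells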
NIH3T3 tox 2 – NIH/3T3 fibroblast cytotoxicity, confirmation, cytotoxicity control, cell-based, cherry-pick, single point, set 2; shares compounds with T cruzi growth-1; NIH/3T3 viability, CellTiter-Glo ATP luminescence, 90 h; inhibition, % at 24.9 µM; actives 56% (n = 5,600);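 active = mean loss of cell viability signal at or above a set limit, and enough replicates individually reaching it; inconclusive = meets only the mean limit or only the replicate share; inactive = meets neither condition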;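 also: 0% = median of neutral control wells and 100% = median of positive control wells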
Numbers without * were called inactive; ? = inconclusive; nt = no result given.

SMILES	T cruzi growth-1	GASC1 inh	IDH1 mut inh	Pf Dd2 growth	T cruzi growth-2	T cruzi growth-3	3T3 cytotox	NIH3T3 tox 2
C[C@@H]1CN([C@@H](C)CO)C(=O)c2cccc(NC(=O)Nc3ccc(C(F)(F)F)cc3)c2O[C@@H]1CN(C)Cc1ccc(Cl)c(Cl)c1	?	7	1	-29	108*	60	5	100*
C[C@H]1CN([C@@H](C)CO)S(=O)(=O)c2ccc(C3=CCCC3)cc2O[C@H]1CN(C)S(=O)(=O)c1ccc(F)cc1	121*	0	-28	-46	106*	90	16	1
O=C(C[C@@H]1CC[C@@H]2[C@H](COC[C@H](O)CN2Cc2ccc3c(c2)OCO3)O1)Nc1ccc(-c2ccccc2)cc1	115*	1	nt	-24	99*	99*	16	30*
COCC#Cc1ccc2c(c1)O[C@H](CN(C)S(=O)(=O)c1ccc(F)cc1)[C@H](C)CN([C@@H](C)CO)S2(=O)=O	101*	5	2	-53	76	18	9	55*
C[C@H]1CN([C@@H](C)CO)S(=O)(=O)c2ccc(-c3ccncc3)cc2O[C@@H]1CN(C)C(=O)Nc1ccc(F)cc1	105*	25	59*	-13	102*	89	15	?
C[C@@H]1CN([C@@H](C)CO)C(=O)Cc2cc(N(C)C)ccc2O[C@@H]1CN(C)Cc1ccc(Cl)c(Cl)c1	67	nt	0	0	nt	nt	nt	nt
COc1ccc2c3c(n(C)c2c1)[C@H](CO)N(CC1CCCC1)CC31CCN(C(=O)Nc2ccccc2)CC1	nt	-3	nt	-66	nt	nt	nt	nt
C[C@@H]1CN([C@@H](C)CO)S(=O)(=O)c2ccc(C#Cc3ccccn3)cc2O[C@H]1CN(C)Cc1ccc(F)cc1	128*	-26	0	-47	97*	?	50*	39*
O=C(NCC1CC1)[C@@H]1[C@@H](CO)[C@@H]2Cn3c(ccc(-c4cncnc4)c3=O)[C@@H]2N1C(=O)NC1CCCC1	-29	2	nt	nt	nt	nt	nt	nt
CCN1CCN(C(=S)c2cc(I)c(OCC(=O)Nc3cccc(C)c3)c(OC)c2)CC1	nt	nt	-1	nt	nt	nt	nt	nt
C[C@H](CO)N1C[C@H](C)[C@@H](CN(C)Cc2ccc(Oc3ccccc3)cc2)Oc2ccc(N(C)C)cc2CC1=O	116*	1	0	-23	114*	82	15	106*
O=C(CSc1nccc(=O)[nH]1)Nc1cccc(C(F)(F)F)c1	nt	nt	-1	nt	nt	nt	nt	nt
C[C@@H]1CN([C@H](C)CO)S(=O)(=O)c2ccc(-c3ccncc3)cc2O[C@H]1CN(C)Cc1cncnc1	107*	-2	0	9	97*	93	14	53*
CC(C)NC(=O)N1CCCCN2[C@H](C1)[C@H](c1ccc(C#Cc3ccccc3)cc1)[C@@H]2CO	82	-1	nt	13	nt	nt	nt	nt
O=C(C[C@H]1CC[C@@H]2[C@H](COC[C@H](O)CN2S(=O)(=O)c2cccc(F)c2)O1)Nc1ccc(-c2ccccc2)cc1	101*	0	nt	-27	98*	88	44*	104*
CCCNC(=O)N1[C@H](C#N)[C@@H](c2ccc(C#Cc3cccc(F)c3)cc2)[C@@H]1CO	100*	-2	nt	-54	102*	92	9	-2
O=[N+]([O-])c1nn(-c2ccc(Cl)cc2)n(O)c1=NCc1ccccn1	nt	nt	0	nt	nt	nt	nt	nt
O=C(C[C@@H]1CC[C@@H]2[C@H](COC[C@H](O)CN2C(=O)Nc2ccc(Cl)c(Cl)c2)O1)NCc1ccc(Cl)c(Cl)c1	107*	-1	nt	-4	100*	74	43*	103*
CCCC#Cc1ccc([C@H]2[C@@H](CO)N3CCCCN(C(=O)NC4CCCC4)C[C@H]23)cc1	?	0	nt	-79	106*	81	44*	103*
C[C@H]1CCCCO[C@H](CN(C)S(=O)(=O)c2ccc(Cl)cc2)[C@@H](C)CN([C@@H](C)CO)C(=O)c2cc(NS(=O)(=O)c3ccc(F)cc3)ccc2O1	103*	2	1	-48	?	110*	-25	-7
C[C@@H]1CN([C@H](C)CO)C(=O)c2cc(N(C)C)ccc2O[C@@H](C)CCCCO[C@@H]1CN(C)C(=O)C1CCCCC1	70	2	-3	21	nt	nt	nt	nt
C[C@H]1CN([C@@H](C)CO)S(=O)(=O)c2ccc(C3=CCCCC3)cc2O[C@@H]1CN(C)C(=O)Nc1ccc2c(c1)OCO2	nt	-2	-1	-2	nt	nt	nt	nt
O=C(NCCCN1CCCC1=O)c1cc(-c2ccncc2)nc2ccc(Br)cc12	nt	nt	0	nt	nt	nt	nt	nt
Cc1ccc(-c2ccc([C@@H]3[C@@H](CO)N4CCCCN(C(=O)c5ccc(F)cc5)C[C@H]34)cc2)cc1	104*	3	nt	-4	108*	62	33	104*
COc1cccc(CN2CCCCN3[C@H](CO)[C@@H](c4ccc(-c5cccnc5)cc4)[C@H]3C2)c1	30	0	nt	-56	nt	nt	nt	nt
SMILES	T cruzi growth-1	GASC1 inh	IDH1 mut inh	Pf Dd2 growth	T cruzi growth-2	T cruzi growth-3	3T3 cytotox	NIH3T3 tox 2
COc1ccccc1C#Cc1ccc2c(c1)O[C@H](CN(C)Cc1ccccc1)[C@H](C)CN([C@H](C)CO)S2(=O)=O	121*	4	0	-40	104*	87	-8	16
C[C@@H]1CCCCO[C@@H](CN(C)S(=O)(=O)c2ccc(Cl)cc2)[C@@H](C)CN([C@@H](C)CO)C(=O)c2cc(NC(=O)Nc3ccc4c(c3)OCO4)ccc2O1	97*	0	nt	-88*	105*	79	16	27
C[C@@H](O)C#Cc1ccc([C@H]2[C@@H](CO)N3CCCCN(C(=O)c4ccncc4)C[C@H]23)cc1	16	1	nt	23	nt	nt	nt	nt
Cc1cc(C)nc(SCc2nnnn2-c2ccccc2)n1	nt	nt	0	nt	nt	nt	nt	nt
O=C(Nc1ccccc1)N1CCCCN2[C@@H](CO)[C@H](c3ccc(C#Cc4ccccc4)cc3)[C@@H]2C1	68	-1	nt	-74	nt	nt	nt	nt
C[C@H](CO)N1C[C@H](C)[C@@H](CN(C)C(=O)Nc2ccc(F)cc2)Oc2c(NC(=O)Nc3cccc4ccccc34)cccc2C1=O	92	1	-1	-43	nt	nt	nt	nt
Cc1ccc(-c2ccc3c(c2)O[C@@H](CN(C)C(=O)Nc2ccccc2)[C@H](C)CN([C@H](C)CO)S3(=O)=O)cc1	nt	-1	0	-36	nt	nt	nt	nt
Cc1cc(OCC(=O)Nc2cccc3ncccc23)cc(C)c1Cl	nt	nt	-1	nt	nt	nt	nt	nt

Screening results (PubChem)
